Some results are limits rather than exact numbers.

For this experiment, the target named is T1, Nuclear factor NF-kappa-B p105 subunit (Homo sapiens, UniProt P19838).
T1 sequence (P19838 whole entry): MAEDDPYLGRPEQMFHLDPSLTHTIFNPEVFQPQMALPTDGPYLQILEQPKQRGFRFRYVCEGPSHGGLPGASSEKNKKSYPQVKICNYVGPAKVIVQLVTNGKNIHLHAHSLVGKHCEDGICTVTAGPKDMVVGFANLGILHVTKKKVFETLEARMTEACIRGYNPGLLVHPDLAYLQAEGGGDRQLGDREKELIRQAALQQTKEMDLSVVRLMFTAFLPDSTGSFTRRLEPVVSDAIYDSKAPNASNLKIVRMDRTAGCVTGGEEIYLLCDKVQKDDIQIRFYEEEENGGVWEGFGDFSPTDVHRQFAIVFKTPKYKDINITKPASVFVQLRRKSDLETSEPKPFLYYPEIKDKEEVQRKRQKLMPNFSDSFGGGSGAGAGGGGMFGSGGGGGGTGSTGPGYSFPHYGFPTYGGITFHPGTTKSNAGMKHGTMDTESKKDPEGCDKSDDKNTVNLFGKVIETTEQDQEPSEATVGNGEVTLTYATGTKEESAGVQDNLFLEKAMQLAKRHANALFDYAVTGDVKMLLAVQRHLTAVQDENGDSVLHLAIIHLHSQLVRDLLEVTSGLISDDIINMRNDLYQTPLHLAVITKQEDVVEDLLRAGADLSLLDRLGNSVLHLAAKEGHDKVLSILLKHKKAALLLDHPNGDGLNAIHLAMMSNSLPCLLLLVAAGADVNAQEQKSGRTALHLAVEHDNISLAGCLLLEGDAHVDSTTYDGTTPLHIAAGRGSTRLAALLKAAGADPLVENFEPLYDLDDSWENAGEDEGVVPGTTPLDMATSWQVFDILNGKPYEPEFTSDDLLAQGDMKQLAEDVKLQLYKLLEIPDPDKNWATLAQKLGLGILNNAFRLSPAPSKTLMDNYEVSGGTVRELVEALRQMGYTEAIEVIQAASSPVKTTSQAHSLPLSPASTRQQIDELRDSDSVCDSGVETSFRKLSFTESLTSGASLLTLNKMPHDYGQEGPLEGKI
As to the kind of experiment: Inhibition of human NF-kappaB p50/DNA interaction using 32P-labeled oligonucleotides as substrate preincubated for 20 mins before substrate addition measured after 20 mins by electrophoretic mobility shift assay. The procedure, abridged:
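Probe: NF-κB site dsDNA (5′-CGC TGG GGA CTT TCC ACG G-3′) end-labeled with γ32P-ATP/T4 kinase, annealed. 10 ng human p50 (± 10 ng p65) preincubated with compound 20 min RT in buffer TF + 5% glycerol, 1 mM DTT; 0.25 ng probe added, 20 min RT; run on 6% polyacrylamide, 0.25× TBE, 200 V.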
For orientation: Mobility shift assays separate free from complexed probe on a gel.
Regarding `Cc1c(CCC(=O)Nc2cccc(C(F)(F)F)c2)c(=O)oc2c(C)c3oc4c(c3cc12)CCCC4`, the concentration giving a half-maximal response (EC50) (as a rule, the concentration at which the effect is half-maximal) was more than 10000 µM. To `Cc1c(CC(=O)Nc2cccc(O)c2)c(=O)oc2c(C)c3oc4c(c3cc12)CCCC4` belongs 3000 µM. As to `Cc1oc2c(C)c3oc(=O)c(CCC(=O)NC(Cc4ccccc4)C(=O)O)c(C)c3cc2c1C` (racemic), the EC50 is 1000 µM. The value for `Cc1c(CC(=O)Nc2ccccc2C(=O)O)c(=O)oc2cc3occ(C(C)(C)C)c3cc12` was 80 µM; that for `Cc1c(CCC(=O)NCc2ccccc2Cl)c(=O)oc2c(C)c3occ(C(C)(C)C)c3cc12` was 4000 µM. For `Cc1c(CCC(=O)Nc2cccc(C(=O)O)c2)c(=O)oc2c(C)c3oc4c(c3cc12)CCCC4`, the EC50 came to 100 µM. As to `Cc1c(CC(=O)Nc2ccc(C(N)=O)cc2)c(=O)oc2c(C)c3oc4c(c3cc12)CCCC4`, the EC50 worked out at 700 µM. To `Cc1c(CCC(=O)Nc2ccc(C(N)=O)cc2)c(=O)oc2c(C)c3oc4c(c3cc12)CCCC4` belongs 700 µM. With `Cc1c(CC(=O)Nc2cccc(C(F)(F)F)c2)c(=O)oc2c(C)c3oc4c(c3cc12)CCCC4`, the half-maximal effective concentration (EC50) was 3000 µM. As for `Cc1c(CC(=O)Nc2cccc(C(=O)O)c2)c(=O)oc2cc3oc4c(c3cc12)CCCC4`, the half-maximal effective concentration (EC50) stood at 100 µM.

`O=c1ccc2c(-c3ccccc3S(=O)(=O)O)c3ccc(O)c(O)c3oc-2c1O` [PYROGALLOL RED]: the EC50 was 30 µM. The value for `Cc1c(CCC(=O)NC(Cc2ccccc2)C(=O)O)c(=O)oc2cc3oc4c(c3cc12)CCCC4` (racemic) was 100 µM; that for `Cc1oc2c(C)c3oc(=O)c(CCC(=O)Nc4cccc(C(=O)O)c4)c(C)c3cc2c1C` was 80 µM. In the case of `Cc1c(CC(=O)NC(Cc2ccccc2)C(=O)O)c(=O)oc2cc3oc4c(c3cc12)CCCC4` (racemic), the 50% effective concentration (EC50) amounted to 80 µM. For `Cc1oc2c(C)c3oc(=O)c(CC(=O)Nc4ccc(C(=O)O)cc4)c(C)c3cc2c1C`, the concentration for a half-maximal effect (EC50) turned out to be 100 µM. As for `Cc1c(CCC(=O)Nc2cccc(C(=O)O)c2)c(=O)oc2cc3oc4c(c3cc12)CCCC4`, the EC50 amounted to 100 µM. To `Cc1c(CC(=O)Nc2ccc(C(=O)O)cc2)c(=O)oc2c(C)c3occ(C(C)(C)C)c3cc12` belongs 60 µM. The value for `Cc1oc2c(C)c3oc(=O)c(CC(=O)Nc4cccc(C(=O)O)c4)c(C)c3cc2c1C` was 600 µM; that for `Cc1c(CCC(=O)Nc2cccc(C(=O)O)c2)c(=O)oc2cc3occ(C(C)(C)C)c3cc12` was 60 µM. As to `Cc1c(CC(=O)NCc2ccc(C(=O)O)cc2)c(=O)oc2cc3occ(C(C)(C)C)c3cc12`, the EC50 came out at 600 µM. In the case of `Cc1c(CCC(=O)Nc2ccc(O)cc2)c(=O)oc2c(C)c3oc4c(c3cc12)CCCC4`, the EC50 came to 3000 µM. To `Cc1c(CC(=O)Nc2cccc(C(=O)O)c2)c(=O)oc2cc3occ(C(C)(C)C)c3cc12` belongs 10 µM; to `Cc1c(CCC(=O)Nc2ccc(C(=O)O)cc2)c(=O)oc2c(C)c3occ(C(C)(C)C)c3cc12`, 40 µM. To `Cc1c(CC(=O)Nc2cccc(C(=O)O)c2)c(=O)oc2c(C)c3oc4c(c3cc12)CCCC4` belongs 70 µM; to `Cc1c(CC(=O)NC(Cc2ccccc2)C(=O)O)c(=O)oc2c(C)c3oc4c(c3cc12)CCCC4` (racemic), 1000 µM; to `Cc1c(CC(=O)Nc2ccc(CC(=O)O)cc2)c(=O)oc2cc3occ(C(C)(C)C)c3cc12`, 530 µM. To `CC1=C/C(=C(/c2cc(C)c(O)c(C(=O)O)c2)c2c(Cl)ccc(S(=O)(=O)O)c2Cl)C=C(C(=O)O)C1=O` [CHROME AZUROL S] belongs 100 µM. In the case of `Cc1c(CCC(=O)Nc2ccc(CC(=O)O)cc2)c(=O)oc2cc3occ(C(C)(C)C)c3cc12`, the concentration giving a half-maximal response (EC50) turned out to be 80 µM. As for `Cc1c(CCC(=O)Nc2ccc(C(=O)O)cc2)c(=O)oc2c(C)c3oc4c(c3cc12)CCCC4`, the EC50 amounted to 60 µM. As for `Cc1c(CC(=O)O)c(=O)oc2c(C)c3occ(C(C)(C)C)c3cc12`, the EC50 came to 800 µM. The value for `Cc1c(CCC(=O)Nc2ccc(N)cc2)c(=O)oc2c(C)c3oc4c(c3cc12)CCCC4` was 3000 µM; that for `Cc1c(CC(=O)Nc2ccc(C(=O)O)cc2)c(=O)oc2c(C)c3oc4c(c3cc12)CCCC4` was 100 µM.

For the compound `Cc1oc2c(C)c3oc(=O)c(CCC(=O)Nc4ccc(C(=O)O)cc4)c(C)c3cc2c1C`, the concentration for a half-maximal effect (EC50) amounted to 60 µM. The value for `CC(=O)Nc1ccc(NC(=O)Cc2c(C)c3cc4c5c(oc4c(C)c3oc2=O)CCCC5)cc1` was 3000 µM. To `Cc1c(CCC(=O)Nc2ccccc2C(=O)O)c(=O)oc2cc3occ(C(C)(C)C)c3cc12` belongs 60 µM; to `Cc1c(CC(=O)Nc2ccc(O)cc2)c(=O)oc2c(C)c3oc4c(c3cc12)CCCC4`, 700 µM; to `Cc1c(CC(=O)NCCCC(=O)O)c(=O)oc2c(C)c3occ(C(C)(C)C)c3cc12`, 600 µM. For the compound `Cc1c(CC(=O)Nc2ccc(NS(C)(=O)=O)cc2)c(=O)oc2c(C)c3oc4c(c3cc12)CCCC4`, the EC50 was 700 µM. The value for `Cc1c(CC(=O)NCc2ccccc2Cl)c(=O)oc2c(C)c3occ(C(C)(C)C)c3cc12` was 5000 µM; that for `Cc1c(CCC(=O)Nc2ccc(C(=O)O)cc2)c(=O)oc2cc3occ(C(C)(C)C)c3cc12` was 60 µM; that for `Cc1c(CC(=O)NC(Cc2ccccc2)C(=O)O)c(=O)oc2cc3occ(C(C)(C)C)c3cc12` (configuration not stated) was 600 µM. To `Cc1oc2cc3oc(=O)c(CC(=O)Nc4ccc(C(=O)O)cc4)c(C)c3cc2c1C` belongs 40 µM; to `Cc1c(CCC(=O)Nc2ccc(NS(C)(=O)=O)cc2)c(=O)oc2c(C)c3oc4c(c3cc12)CCCC4`, 1000 µM. The value for `Cc1c(CCC(=O)Nc2ccc(C(=O)O)cc2)c(=O)oc2cc3oc4c(c3cc12)CCCC4` was 10 µM; that for `Cc1c(CCC(=O)NC(Cc2ccccc2)C(=O)O)c(=O)oc2cc3occ(C(C)(C)C)c3cc12` (racemic) was 100 µM. With `Cc1oc2c(C)c3oc(=O)c(CC(=O)O)c(C)c3cc2c1C`, the EC50 worked out at 6000 µM. The value for `CC(=O)Nc1ccc(NC(=O)CCc2c(C)c3cc4c5c(oc4c(C)c3oc2=O)CCCC5)cc1` was 1000 µM; that for `Cc1c(CCC(=O)NCc2ccc(C(=O)O)cc2)c(=O)oc2cc3occ(C(C)(C)C)c3cc12` was 670 µM; that for `Cc1oc2c(C)c3oc(=O)c(CC(=O)NC(Cc4ccccc4)C(=O)O)c(C)c3cc2c1C` (racemic) was 600 µM. To `Cc1c(CC(=O)O)c(=O)oc2cc3occ(C(C)(C)C)c3cc12` belongs 800 µM; to `Cc1coc2c(C)c3oc(=O)c(CC(=O)NCc4ccccc4Cl)c(C)c3cc12`, 800 µM; to `O=C1C=C/C(=C(/c2ccc(O)c(O)c2)c2ccccc2S(=O)(=O)O)C=C1O` [PYROCATECHOL VIOLET], 50 µM. To `Cc1oc2cc3oc(=O)c(CCC(=O)Nc4cccc(C(=O)O)c4)c(C)c3cc2c1C` belongs 600 µM. With `Cc1c(CCC(=O)NC(Cc2ccccc2)C(=O)O)c(=O)oc2c(C)c3occ(C(C)(C)C)c3cc12` (racemic), the 50% effective concentration (EC50) is 60 µM.

`Cc1c(CCC(=O)Nc2cccc(O)c2)c(=O)oc2c(C)c3oc4c(c3cc12)CCCC4`: the concentration for a half-maximal effect (EC50) amounted to 700 µM. Regarding `O=C1C=CC(=C(c2ccc(O)cc2)c2ccc(O)cc2)C=C1` [AURIN], the 50% effective concentration (EC50) was 50 µM. To `Cc1oc2cc3oc(=O)c(CC(=O)Nc4cccc(C(=O)O)c4)c(C)c3cc2c1C` belongs 700 µM.

These data come from ChEMBL document CHEMBL2321870, “Psoralen derivatives as inhibitors of NF-κB/DNA interaction: synthesis, molecular modeling, 3D-QSAR, and biological evaluation” (J Med Chem, 2013).
